In general, IC50 refers to the concentration at which inhibition is half-maximal.

“And” between values parts separate entries of the source, which are not always exact repeats. Identical values can stand only once. Like-named read-outs stand apart in the source and are kept apart here. {FAM} = fluorescein (FAM) label

This is an account of results in publication PMC3217094 (DNA repair, 2011).

The target in series [1] is T1, AGT (Homo sapiens, UniProt P16455).
T1 sequence (P16455 with tags, fused parts or gaps limits assumed): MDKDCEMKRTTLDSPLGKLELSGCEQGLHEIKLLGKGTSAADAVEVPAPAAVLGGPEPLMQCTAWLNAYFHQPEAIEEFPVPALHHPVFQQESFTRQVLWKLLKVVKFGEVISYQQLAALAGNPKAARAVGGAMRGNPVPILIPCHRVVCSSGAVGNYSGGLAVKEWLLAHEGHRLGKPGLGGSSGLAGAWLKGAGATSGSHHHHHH
Put plainly: Sedimentation equilibrium analysis of AGT-DNA complexes. The format is binding. Particulars: mean ± SEM for ≥3 determinations, 4°C.

The target in series [2] is T1, AGT. Particulars: AGT binding single-stranded DNA; for Hill coefficient (n) from anisotropy measurements / Hill coefficient (n) from intensity measurements: 4°C; for Ka from anisotropy measurements: apparent association constant.
For series [3], the target named is T1, AGT. The series is described as follows: DNA alkyltransferase assay. The format is biochemical.
Series [4] has as its target T1, AGT. Put plainly: Binding of free dye to AGT detected by fluorescence anisotropy. In outline:
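Each step equilibrated 1 h at 4°C before reading anisotropy, with emission intensity also recorded. Fractional saturation Y = (A − A0)/(Amax − A0), where A0 is dye without protein and Amax the saturated complex, plotted against AGT concentration.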
(Polarisation of emitted light reports the rotation of a fluorescent probe.)

Series [5] has as its target T1, AGT. Put plainly: Mobility shift assay: inhibition of AGT DNA binding. As to conditions: IC50 for inhibition of DNA binding.
Series [6] concerns the target T2, benzyl-AGT (Homo sapiens, UniProt P16455, A204H/G205H/N207H/P202H/P203H/R206H).
T2 sequence (P16455 with tags, fused parts or gaps): T1 sequence (P16455 with tags, fused parts or gaps limits assumed)
The series is described as follows: Binding of FAM to benzyl-AGT detected by fluorescence anisotropy.

The target of series [7] is T2, benzyl-AGT. The series is described as follows: Mobility shift titration of 32P-labeled 24-mer DNA with benzyl-AGT. The format is binding. Particulars: AGT modified with O^6-benzylguanine.
For series [8], the target named is T3, O6-alkylguanine-DNA alkyltransferase (AGT, MGMT) (human, UniProt P16455 1-201). Put plainly: fluorescence anisotropy.
Series [9] deals with T3, O6-alkylguanine-DNA alkyltransferase …. Put plainly: fluorescence anisotropy. This is another data set of the same source.
For series [10] the target is unchanged. The series is described as follows: fluorescence anisotropy. This is another data set of the same source.
For series [11] the target is unchanged. The series is described as follows: fluorescence anisotropy. This is another data set of the same source.

Turning to “3′-(FAM)-26-mer Oligo F: 5′- AGTCAGTCAGTCAGTCAGTCAGTCAG(FAM) -3′ (DNA AGTCAGTCAGTCAGTCAGTCAGTCAG; DNA, 3' {FAM}, backbone not given here)”, the “Stoichiometry of saturated AGT-DNA complex” value with AGT [1] amounted to 6.38 ± 0.21. In the series with AGT [2], the “Hill coefficient (n) from anisotropy measurements” value is given as 2.13 ± 0.14, the “Hill coefficient (n) from intensity measurements” value was determined as 3.33 ± 0.27 and the “Ka from anisotropy measurements” value was 3.30 ± 0.12 × 10^5 M^−1.
For the molecule “5′-(FAM)-26-mer Oligo F: 5′- (FAM)AGTCAGTCAGTCAGTCAGTCAGTCAG -3′ (DNA AGTCAGTCAGTCAGTCAGTCAGTCAG; DNA, 5' {FAM}, backbone not given here)”, the “Stoichiometry of saturated AGT-DNA complex” value with AGT [1] was determined as 6.59 ± 0.20. For the same molecule, in the series with AGT [2], the “Hill coefficient (n) from anisotropy measurements” value is given as 2.02 ± 0.17, the “Hill coefficient (n) from intensity measurements” value worked out at 2.92 ± 0.62 and the “Ka from anisotropy measurements” value was 3.33 ± 0.15 × 10^5 M^−1.
Molecule `Nc1nc2c(ncn2[C@@H]2O[C@H](COP(=O)(O)O)[C@@H](O)[C@H]2O)c(=O)[nH]1` [5′-GMP, guanosine 5′ monophosphate] gave an IC50 against AGT [3] of 34.6 µM.
`O=S(=O)(O)c1cccc2c(-c3ccc(Nc4ccccc4)c4c(S(=O)(=O)O)cccc34)ccc(Nc3ccccc3)c12` [Bis-ANS, 4,4′-bis(phenylamino)-[1,1′-Binaphthalene]-5,5′-disulfonic acid]: the Kd on AGT [4] was found to be 33.1 µM. The IC50 on AGT [3] was 48.6 µM.
For `O=C(O)c1ccc(C(=O)O)c(-c2c3ccc(=O)cc-3oc3cc(O)ccc23)c1` [FAM, 6-Carboxyfluorescein], the Kd is 13 µM and 12.7 µM at AGT [4] (Kd, apparent, from fluorescence anisotropy data, single-site (1:1) fit, unmodified AGT, 4°C, no DNA); 82.2 µM on benzyl-AGT [6]. In addition, at AGT [4] (fluorescence anisotropy, Eq. 5 with n = 1, 4°C), the “apparent binding affinity K (Ka)” value was 7.84 ± 0.24 × 10^4 M^−1 and 7.8 × 10^4 M^−1. Further, the IC50 at AGT [5] (duplex 24mer 0.17μM, AGT 3.9μM, 20°C) was 76.3 µM; on AGT [5] (electrophoretic analysis, approximate value) it was ~76 µM. Moreover, on AGT [3], the “concentration sufficient to completely inhibit AGT activity” value worked out at 1.8 mM.
As for `Nc1nc(OCc2ccccc2)c2nc[nH]c2n1` [O^6-benzylguanine], at AGT [3] (AGT modified with O^6-benzylguanine (37°C, 50mM Tris, pH 7.6, 1mM EDTA, 5 mM DTT)), the “residual AGT activity in DNA repair after treatment” value is on record as < 1%. The “DNA binding of treated AGT” value on benzyl-AGT [7] was “fully-competent in DNA binding”. On benzyl-AGT [7] (duplex 24mer DNA), the “apparent stoichiometry n of DNA binding” value was determined as 5.5 ± 0.2.
`Cc1ccc2c(c1)sc(-c1ccc(N(C)C)cc1)[n+]2C` [ThT, Thioflavin T]: 217 µM corresponded to half-maximal inhibition at AGT [3] (IC50).
As to “Unmodified 16-mer Oligo A: 5′- AGT CAG TCA GTC AGT C -3′ (DNA AGTCAGTCAGTCAGTC; unmodified DNA)”, the “Stoichiometry of saturated AGT-DNA complex” value in the series with AGT [1] is reported as 3.86 ± 0.08.
Regarding “Unmodified 26-mer: 5′- AGTCAGTCAGTCAGTCAGTCAGTCAG -3′ (DNA AGTCAGTCAGTCAGTCAGTCAGTCAG; unmodified DNA)”, the “Stoichiometry of saturated AGT-DNA complex” value with AGT [1] is given as 5.89 ± 0.07.

B1: 5'-FAM-Oligo A (ssDNA)
DNA: AGTCAGTCAGTCAGTC
B1 yielded a Ka in [8] of 295000 M⁻¹.

B2: 3'-FAM-Oligo F (ssDNA)
DNA: AGTCAGTCAGTCAGTCAGTCAGTCAG
Regarding B2, in [9], the Ka stood at 330000 M⁻¹.

B3: 5'-FAM-Oligo F (ssDNA)
DNA: AGTCAGTCAGTCAGTCAGTCAGTCAG
Take B3: in [10], the Ka worked out at 333000 M⁻¹.

B4: 3'-FAM-Oligo A (ssDNA)
DNA: AGTCAGTCAGTCAGTC
B4 showed a Ka in [11] of 282000 M⁻¹.
